Calls of active or inactive are those of the source. The calls are words filed in the database; no cut-off is given here.
Legend:
[1] = test system: Vibrio cholerae; assay: Inhibition of Vibrio cholerae recombinant MARTX toxin (3391-3650) cysteine protease domain autoprocessing assessed as concentration of InsP6 required to activate half maximal cleavage of the enzyme at 10 uM by Coomassie staining based SDS-PAGE method
Procedure, shortened: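 N-terminally His6-tagged CPD (aa 3391–3650, 1 µM) in 60 mM NaCl, 20 mM Tris pH 7.5, 250 mM sucrose was pretreated with 10 µM inhibitor for 30 min at room temperature. InsP6 was added across a concentration range, followed by 1 h at 37°C. Samples were run on SDS-PAGE with Coomassie staining and densitometry. Cleaved/total fraction was plotted against InsP6 and fitted with a Michaelis-Menten function to give AC50(I). Triplicates.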

[2] = test system: Vibrio cholerae; assay: Inhibition of Vibrio cholerae recombinant MARTX toxin (3391-3650) cysteine protease domain autoprocessing assessed as reduction of GTPgamma-S-induced activation of protease activity at 100 uM after 15 mins by Coomassie staining based SDS-PAGE method
Procedure, shortened: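 His6-tagged CPD (aa 3391–3650, 1 µM) in 60 mM NaCl, 20 mM Tris pH 7.5, 250 mM sucrose was preincubated with 100 µM inhibitor (30 min at room temperature per Methods; 15 min per legend). GTPγS was then added to 200 µM final to trigger autoprocessing, 2 h at 37°C. Read-out was 15% SDS-PAGE with Coomassie staining. Screen run in triplicate; hits confirmed in a secondary screen.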

[3] = test system: HFF; assay: Inhibition of MARTX toxin cysteine protease domain autoprocessing in Vibrio cholerae assessed as assessed as reduction in actin cross linking in HFF cells exposed to Vibrio cholerae supernatants pretreated at 50 uM for 15 mins by Western blot; format: cell-based
[4] = test system: HFF; assay: Inhibition of Vibrio cholerae MARTX toxin cysteine protease domain autoprocessing assessed as assessed as reduction in actin cross linking in HFF cells at 50 uM pretreated for 15 before Vibrio cholerae supernatants addition by Western blot; format: cell-based
[5] = test system: Vibrio cholerae; assay: Inhibition of MARTX toxin cysteine protease domain autoprocessing at Leu3099 residue in wild type Vibrio cholerae at >50 uM by Western blot
Procedure, shortened: (§1)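 Culture supernatants were TCA-precipitated and resolved by SDS-PAGE. Western blot with a polyclonal anti-CPD antibody read out MARTX_Vc processing, seen as accumulation of unprocessed toxin (~460 kDa) compared with untreated wild-type supernatants.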

[6] = test system: Vibrio cholerae; assay: Inhibition of MARTX toxin cysteine protease domain autoprocessing at Leu3441 residue in wild type Vibrio cholerae at 100 uM by Western blot; procedure, shortened: as §1
[7] = test system: Vibrio cholerae; assay: Inhibition of MARTX toxin cysteine protease domain autoprocessing in wild type Vibrio cholerae by Western blot; procedure, shortened: as §1

Structure (SMILES) | Activity [1] [nM] | inhibition [2] | inhibition [3] | inhibition [4] | inhibition [5] | inhibition [6] | inhibition [7]
CCOC(=O)[C@@H]1O[C@H]1C(=O)N(CC(C)C)NC(=O)[C@H](CC(C)C)NC(=O)[C@H](CC(C)C)NC(=O)OCc1ccccc1 | 5.2 | Active |  |  |  |  | 
CCOC(=O)[C@H]1O[C@@H]1C(=O)N(CC(C)C)NC(=O)[C@H](CC(C)C)NC(C)=O | 21 | Active |  |  |  |  | 
CCOC(=O)[C@@H]1O[C@H]1C(=O)N(CC(C)C)NC(=O)OCc1ccccc1 (relative stereo) | 1.1 | Active |  |  |  |  | 
Cc1cccc(C)c1C(=O)OCC(=O)[C@H](CC(C)C)NC(=O)[C@H](C)NC(=O)[C@H](CCC(=O)O)NC(=O)OCc1ccccc1 | 529 | Active | Active | inactive | Active | inactive | Dose-dependent effect
Cc1cccc(C)c1C(=O)OCC(=O)[C@H](CC(C)C)NC(=O)[C@H](C)NC(=O)[C@H](CCC(=O)O)NC(=O)[C@H](CCCCN)NC(=O)OCc1ccccc1 | 290 | Active |  |  |  |  | 
CCOC(=O)[C@H]1O[C@@H]1C(=O)N(CC(C)C)NC(=O)[C@H](CC(C)C)NC(=O)OCc1ccccc1 | 11 | Active |  |  |  |  | 
CC(C)C[C@H](NC(=O)OCc1ccccc1)C(=O)N[C@@H](CC(C)C)C(=O)NN(CC(C)C)C(=O)[C@H]1O[C@@H]1C(=O)O | 158 | Active |  |  |  |  | 
Cc1cccc(C)c1C(=O)OCC(=O)[C@H](CC(C)C)NC(=O)[C@H](C)NC(=O)OCc1ccccc1 | 187 | Active |  |  |  |  | 
CCOC(=O)[C@H]1O[C@@H]1C(=O)N(CC(C)C)NC(=O)[C@H](CC(C)C)NC(=O)[C@H](CC(C)C)NC(=O)OCc1ccccc1 (stereo in doubt; 7) | 457 | Active | Active | Active | Active | inactive | Dose-dependent effect
CCOC(=O)[C@H]1O[C@@H]1C(=O)N(CC(C)C)NC(=O)[C@H](CC(C)C)NC(=O)[C@H](CC(C)C)NC(=O)OCc1ccccc1 (stereo in doubt; 9) | 74 | Active |  |  |  |  | 
